Measurements from ChEMBL document CHEMBL4043093, “2-Oxo-3, 4-dihydropyrimido[4, 5-d]pyrimidinyl derivatives as new irreversible pan fibroblast growth factor receptor (FGFR) inhibitors” (Eur J Med Chem, 2017).
pIC50: −log10 of the molar value. Blank lines part the entries; values can stand above or below the compound they belong to.

Key:
[1] = Antiproliferative activity against human FGFR2-amplified SUM52 cells after 5 days by SRB assay; conditions: SUM52, 120 h
SW780 = experiment: Antiproliferative activity against human FGFR3-amplified SW780 cells after 5 days by SRB assay; conditions: SW780, 120 h
NCI-H520 = experiment: Antiproliferative activity against human FGFR1-amplified NCI-H520 cells after 7 days by SRB assay; conditions: NCI-H520, 168 h
L02 = experiment: Cytotoxicity against human HL7702 cells assessed as cell viability after 72 hrs by CCK-8 assay; format: cell-based; conditions: L02, 72 h
In short: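 Log-phase HL7702 cells were plated at ~3000 cells/well and treated 24 h later with compound or vehicle for 72 h. CCK-8 was added for 3 h and OD450 minus OD650 measured. Viability = (As−Ac)/(Ab−Ac)×100, with Ac a cell-free blank and Ab the vehicle control.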

NCI-H460 = experiment: Antiproliferative activity against human NCI-H460 cells after 5 days by SRB assay; format: functional, cell-based; conditions: NCI-H460, 120 h
In short: (§1)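 Grown in α-MEM + 5% FBS at 37 °C, 5% CO2. Seeding per well: 3000 (H661), 1000 (PC9), 400 (H460, H1299), attached overnight. Cells were dosed with a 3-fold serial dilution from DMSO stocks for 5 days. Then cold TCA fixation, 0.4% SRB staining, solubilisation in 10 mM Tris pH 10.5, absorbance at 490 nm. IC50 was derived from the curves.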

PC-9 = experiment: Antiproliferative activity against human PC9 cells after 5 days by SRB assay; format: functional, cell-based; conditions: PC-9, 120 h; in short: as §1
NCI-H661 = experiment: Antiproliferative activity against human NCI-H661 cells after 5 days by SRB assay; format: functional, cell-based; conditions: NCI-H661, 120 h; in short: as §1
NCI-H1299 = experiment: Antiproliferative activity against human NCI-H1299 cells after 5 days by SRB assay; format: functional, cell-based; conditions: NCI-H1299, 120 h; in short: as §1
[2] = biological target: Fibroblast growth factor receptor 4 (Homo sapiens, UniProt P22455); experiment: Inhibition of human recombinant His-tagged FGFR4 cytoplasmic domain ([…] residues) expressed in baculovirus using Tyr-4 peptide after 1 hr by FRET-based Z'-Lyte assay
[3] = biological target: Fibroblast growth factor receptor 3 (Homo sapiens, UniProt P22607); experiment: Inhibition of human recombinant His-tagged FGFR3 cytoplasmic domain (399 to 806 residues) expressed in baculovirus using Tyr-4 peptide after 1 hr by FRET-based Z'-Lyte assay
Chain of Fibroblast growth factor receptor 3 (P22607 whole entry, the tested form may be a part): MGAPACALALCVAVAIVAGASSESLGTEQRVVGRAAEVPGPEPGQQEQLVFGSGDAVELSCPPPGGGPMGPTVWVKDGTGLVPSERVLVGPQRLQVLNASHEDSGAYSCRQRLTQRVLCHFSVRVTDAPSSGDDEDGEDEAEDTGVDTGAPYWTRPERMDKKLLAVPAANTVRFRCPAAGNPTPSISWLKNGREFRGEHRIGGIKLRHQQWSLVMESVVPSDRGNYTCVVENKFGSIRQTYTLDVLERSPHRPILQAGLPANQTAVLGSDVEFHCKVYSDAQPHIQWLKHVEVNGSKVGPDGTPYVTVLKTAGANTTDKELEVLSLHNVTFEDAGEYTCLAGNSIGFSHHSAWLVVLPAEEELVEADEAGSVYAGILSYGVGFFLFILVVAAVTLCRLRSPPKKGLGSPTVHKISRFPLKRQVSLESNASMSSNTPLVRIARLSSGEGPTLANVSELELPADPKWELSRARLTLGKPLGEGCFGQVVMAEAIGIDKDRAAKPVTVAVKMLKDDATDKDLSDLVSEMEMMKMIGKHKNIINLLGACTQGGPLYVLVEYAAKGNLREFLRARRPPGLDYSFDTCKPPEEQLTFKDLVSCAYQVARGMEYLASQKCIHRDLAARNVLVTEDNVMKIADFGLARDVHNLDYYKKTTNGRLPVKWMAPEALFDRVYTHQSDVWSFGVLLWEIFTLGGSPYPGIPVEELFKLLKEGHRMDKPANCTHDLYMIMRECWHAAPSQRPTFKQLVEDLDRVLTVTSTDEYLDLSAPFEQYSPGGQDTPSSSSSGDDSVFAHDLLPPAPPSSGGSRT

Chain of Fibroblast growth factor receptor 4 (P22455 whole entry, the tested form may be a part): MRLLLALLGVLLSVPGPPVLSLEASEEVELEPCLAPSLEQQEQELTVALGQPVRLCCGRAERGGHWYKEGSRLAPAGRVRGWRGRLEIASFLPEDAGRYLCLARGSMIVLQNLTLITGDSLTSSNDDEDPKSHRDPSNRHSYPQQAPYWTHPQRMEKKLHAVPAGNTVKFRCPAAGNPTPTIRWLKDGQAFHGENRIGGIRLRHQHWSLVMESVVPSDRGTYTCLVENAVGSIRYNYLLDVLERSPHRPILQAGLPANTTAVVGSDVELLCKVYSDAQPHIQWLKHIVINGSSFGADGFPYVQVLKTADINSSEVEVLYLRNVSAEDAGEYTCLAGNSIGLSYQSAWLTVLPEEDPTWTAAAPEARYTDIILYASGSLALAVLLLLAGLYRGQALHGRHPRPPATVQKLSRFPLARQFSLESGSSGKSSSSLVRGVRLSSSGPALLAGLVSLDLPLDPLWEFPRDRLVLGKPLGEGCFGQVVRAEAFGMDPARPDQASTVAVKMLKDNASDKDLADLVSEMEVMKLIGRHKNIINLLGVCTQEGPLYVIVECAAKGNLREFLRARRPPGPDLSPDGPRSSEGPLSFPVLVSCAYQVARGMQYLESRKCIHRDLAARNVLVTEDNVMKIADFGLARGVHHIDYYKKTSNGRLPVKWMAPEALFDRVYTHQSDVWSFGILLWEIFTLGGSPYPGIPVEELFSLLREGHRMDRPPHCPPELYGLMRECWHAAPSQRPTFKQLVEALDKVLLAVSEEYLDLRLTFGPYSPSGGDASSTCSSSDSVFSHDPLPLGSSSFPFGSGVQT

pIC50 (SW780): 7.07
SMILES: CCN(CC)CCCCNc1ncc2cc(-c3cc(OC)cc(OC)c3)c(NC(=O)NC(C)(C)C)nc2n1 [PD-173074]
pIC50 [1]: 7.91

SMILES: COc1cc(OC)c(Cl)c(N2Cc3cnc(Nc4cccc(C)c4)nc3N(C3CCN(C(=O)/C=C/CN(C)C)CC3)C2=O)c1Cl
pIC50 (NCI-H520): 8.28 | pIC50 [1]: 8.96 | pIC50 (SW780): 7.82

SMILES: COc1cc(OC)c(Cl)c(N2Cc3cnc(NC4CCOCC4)nc3N(C3CCN(C(=O)/C=C/CN(C)C)CC3)C2=O)c1Cl
pIC50 (NCI-H520): 8.11 | pIC50 [1]: 9.24 | pIC50 (SW780): 8.48

SMILES: COc1cc(OC)c(Cl)c(N2Cc3cnc(NC(C)C)nc3N(C3CCN(C(=O)/C=C/CN(C)C)CC3)C2=O)c1Cl
pIC50 (NCI-H520): 8.31 | pIC50 [1]: 9.19 | pIC50 (SW780): 7.91

SMILES: COc1ccccc1Nc1ncc2c(n1)N(C1CCN(C(=O)/C=C/CN(C)C)CC1)C(=O)N(c1c(Cl)c(OC)cc(OC)c1Cl)C2
pIC50 (NCI-H520): 7.40 | pIC50 [1]: 8.48 | pIC50 (SW780): 7.56

SMILES: COc1cc(OC)c(Cl)c(N2Cc3cnc(NC4CCCCC4)nc3N(C3CCN(C(=O)/C=C/CN(C)C)CC3)C2=O)c1Cl
pIC50 (NCI-H520): 7.87 | pIC50 [1]: 9.08 | pIC50 (SW780): 7.84

SMILES: COc1cc(OC)c(Cl)c(N2Cc3cnc(NC4CCOC4)nc3N(C3CCN(C(=O)/C=C/CN(C)C)CC3)C2=O)c1Cl (stereo not drawn)
pIC50 (NCI-H520): 7.15 | pIC50 [1]: 8.40 | pIC50 (SW780): 7.49

SMILES: COc1cc(OC)c(Cl)c(N2Cc3cnc(Nc4ccccc4)nc3N(C3CCN(C(=O)/C=C/CN(C)C)CC3)C2=O)c1Cl
pIC50 (L02): 5.72 | pIC50 (NCI-H520): 8.38 | pIC50 (NCI-H460): 5.85 | pIC50 (PC-9): 5.90 | pIC50 [1]: 9.19 | pIC50 (NCI-H661): 5.56 | pIC50 (SW780): 8.01 | pIC50 (NCI-H1299): 5.61

pIC50 (NCI-H520): 6.92 | pIC50 (SW780): 6.56
SMILES: C=CC(=O)Nc1cccc(CN2C(=O)N(c3c(Cl)c(OC)cc(OC)c3Cl)Cc3cnc(NCCCCN(CC)CC)nc32)c1
pIC50 [1]: 8.54

SMILES: COc1cc(OC)c(Cl)c(N2Cc3cnc(N(C)C)nc3N(C3CCN(C(=O)/C=C/CN(C)C)CC3)C2=O)c1Cl
pIC50 (NCI-H520): 5.62 | pIC50 [2]: < 6.00 | pIC50 [1]: 6.65 | pIC50 (SW780): 6.24 | pIC50 [3]: < 6.00

SMILES: CNc1ncc2c(n1)N(C1CCN(C(=O)/C=C/CN(C)C)CC1)C(=O)N(c1c(Cl)c(OC)cc(OC)c1Cl)C2
pIC50 (NCI-H520): 7.25 | pIC50 [1]: 8.70 | pIC50 (SW780): 8.28

SMILES: COc1cc(OC)c(Cl)c(N2Cc3cnc(Nc4cccc(F)c4)nc3N(C3CCN(C(=O)/C=C/CN(C)C)CC3)C2=O)c1Cl
pIC50 (NCI-H520): 8.19 | pIC50 [1]: 8.96 | pIC50 (SW780): 8.05

SMILES: COc1cccc(Nc2ncc3c(n2)N(C2CCN(C(=O)/C=C/CN(C)C)CC2)C(=O)N(c2c(Cl)c(OC)cc(OC)c2Cl)C3)c1
pIC50 (NCI-H520): 7.71 | pIC50 [1]: 9.00 | pIC50 (SW780): 8.27

SMILES: COc1ccc(Nc2ncc3c(n2)N(C2CCN(C(=O)/C=C/CN(C)C)CC2)C(=O)N(c2c(Cl)c(OC)cc(OC)c2Cl)C3)cc1
pIC50 (NCI-H520): 8.52 | pIC50 [1]: 9.10 | pIC50 (SW780): 9.52
